Assay [1] addresses Estrogen receptor (Bos taurus) (UniProt Q9XSB5+P49884). Description: Displacement of [3H]- estradiol from calf uterine estrogen receptor. Type of assay: protein assay. Put shortly:
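Competitive binding with calf uterine cytosol as the estrogen receptor source, [3H]estradiol as tracer, and dextran-charcoal separation. RBA = (molar concentration of E2 / molar concentration of inhibitor needed to reduce bound [3H]E2 by 50%) × 100, with 17β-estradiol = 100.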

Assay [2] has as its system Rattus norvegicus. Description: Change in body weight in rats after 7 days at 6 mg/kg dose. The class given is functional.
In assay [3] the test system is Rattus norvegicus. Description: Tumour number in DMBA-induced mammary carcinoma in rats at 2 mg/kg dose. Type of assay: functional. Put shortly:
(§1)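 Sprague-Dawley rats bearing DMBA-induced mammary tumours, randomized in groups of 10 between days 35 and 70 after induction. Dosing was sc in olive oil at 2 or 6 mg/kg: a single dose daily Monday–Thursday and a double dose Friday, for 4 weeks. Tumour number was taken at test start. Complete remission = not palpable; partial = ≤50% of initial size; static = 51-150% of initial size.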

In assay [4] the test system is Rattus norvegicus. Description: Complete remission of DMBA-induced mammary carcinoma in rats at 6 mg/kg dose. Type of assay: functional. An outline of the steps:
as §1

The species entered for assay [5] is Rattus norvegicus. Description: (§2) Increased total tumor area (>150%) in DMBA-induced mammary carcinoma in rats. Type of assay: functional. Put shortly:
as §1

In assay [6] the test system is Rattus norvegicus. Kind of assay: Complete remission of DMBA-induced mammary carcinoma in rats at 2 mg/kg dose. The class given is functional. Put shortly:
as §1

For assay [7], the species on record is Rattus norvegicus. Kind of assay: (§3) Partial remission of DMBA-induced mammary carcinoma in rats. Type of assay: functional. Put shortly: as §1
Assay [8] is filed under the species Rattus norvegicus. The assay is described as §3. The class given is functional. An outline of the steps: as §1
This is another data set of the same source.

In assay [9] the test system is Rattus norvegicus. Description: Tumour number in DMBA-induced mammary carcinoma in rats at 6 mg/kg dose. The class given is functional. An outline of the steps:
as §1

The species named for assay [10] is Rattus norvegicus. Kind of assay: (§4) Unchanged total tumor area (51-150%) in DMBA-induced mammary carcinoma in rats. Type of assay: functional. An outline of the steps:
as §1

The subject of assay [11] is Rattus norvegicus. Kind of assay: Progression of DMBA-induced mammary carcinoma in rats at 2 mg/kg dose. Type of assay: functional. An outline of the steps: as §1
The subject of assay [12] is Rattus norvegicus. Description: Progression of DMBA-induced mammary carcinoma in rats at 6 mg/kg dose. Type of assay: functional. An outline of the steps:
as §1

The species named for assay [13] is Rattus norvegicus. The assay is described as §2. Type of assay: functional. Put shortly:
as §1
This is another data set of the same source.

The species entered for assay [14] is Rattus norvegicus. Described as §4. The class given is functional. Put shortly: as §1
The source holds these as a separate data set.

Assay [15] deals with Rattus norvegicus. Description: Change in body weight in rats after 7 days at 2 mg/kg dose. Type of assay: functional.
The species named for assay [16] is Rattus norvegicus. Described as §2. Type of assay: functional. An outline of the steps:
as §1
This is another data set of the same source.

From ChEMBL document CHEMBL1121975, “Effect of N,N'-diethyl-1,2-bis(2,6-dichloro-4-hydroxyphenyl)ethylenediamines on the 7,12-dimethylbenz[a]anthracene-induced mammary carcinoma of the rat” (1982) come the findings set out here.

`CCCNC(c1c(Cl)cc(O)cc1Cl)C(NCCC)c1c(Cl)cc(O)cc1Cl` (stereo in doubt) gave a relative binding affinity (RBA) in [1] of 8.2.

For `CCCNC(c1c(Cl)cc(O)cc1Cl)C(NCCC)c1c(Cl)cc(O)cc1Cl` (racemic), in assay [1], the relative binding affinity (RBA) was 1.

In assay [1], `CNC(c1c(Cl)cc(O)cc1Cl)C(NC)c1c(Cl)cc(O)cc1Cl` (stereo in doubt) returned a relative binding affinity (RBA) of 2.3.

For the compound `CCNC(c1c(Cl)cc(O)cc1Cl)C(NCC)c1c(Cl)cc(O)cc1Cl` (stereo in doubt) [listing 1 of 2 here], the “Change of body weight” value is recorded as -4% with Rattus norvegicus [2] and -6% with Rattus norvegicus [15]. Further, the “Change of tumor area” value in the assay on Rattus norvegicus [2] is reported as -74%; in the assay on Rattus norvegicus [15], 29%. Further, the values for the No. of tumors with Rattus norvegicus [3] and in the assay with Rattus norvegicus [9] were 35 and 26, respectively. In addition, the Complete remission is 28% with Rattus norvegicus [4] and 50% in the assay with Rattus norvegicus [6]. Also, the figures for the Progressed tumors in the assay listed under Rattus norvegicus [5] and in the assay listed under Rattus norvegicus [13] were 26% and 3%, respectively. Further, the Partial remission is 53% in the assay filed under Rattus norvegicus [7] and 14% in the assay filed under Rattus norvegicus [8]. Further, the Static tumors in the assay listed under Rattus norvegicus [10] is given as 16%; in the assay listed under Rattus norvegicus [14] it was 10%. The New tumors in the assay on Rattus norvegicus [11] stood at 7; with Rattus norvegicus [12] it was 6.

Regarding `CNC(c1c(Cl)cc(O)cc1Cl)C(NC)c1c(Cl)cc(O)cc1Cl` (racemic), the relative binding affinity (RBA) in assay [1] is 1.3.

With `CCNC(c1c(Cl)cc(O)cc1Cl)C(NCC)c1c(Cl)cc(O)cc1Cl` (racemic) [listing 1 of 2 here], the “Change of body weight” value in the assay with Rattus norvegicus [2] is reported as -2%; in the assay with Rattus norvegicus [15] it was 0%. The entries for the “Change of tumor area” value in the assay with Rattus norvegicus [2] and with Rattus norvegicus [15] were -24% and 282%, respectively. Further, the values for the No. of tumors in the assay with Rattus norvegicus [3] and in the assay with Rattus norvegicus [9] were 34 and 28, respectively. Also, the Complete remission in the assay with Rattus norvegicus [4] is given as 35%; with Rattus norvegicus [6] it was 14%. In addition, the Progressed tumors in the assay filed under Rattus norvegicus [16] is 54%; in the assay listed under Rattus norvegicus [13], 16%. Also, the Partial remission in the assay filed under Rattus norvegicus [7] is 26%; in the assay filed under Rattus norvegicus [8], 11%. Besides, the Static tumors in the assay filed under Rattus norvegicus [10] was found to be 23%; in the assay filed under Rattus norvegicus [14], 21%. For the same compound, the New tumors in the assay on Rattus norvegicus [11] amounted to 18; with Rattus norvegicus [12], 15.

`CCNC(c1c(Cl)cc(O)cc1Cl)C(NCC)c1c(Cl)cc(O)cc1Cl` (stereo in doubt) [listing 2 of 2 here] showed a relative binding affinity (RBA) in assay [1] of 8.6.

Compound `CCNC(c1c(Cl)cc(O)cc1Cl)C(NCC)c1c(Cl)cc(O)cc1Cl` (racemic) [listing 2 of 2 here] gave a relative binding affinity (RBA) in assay [1] of 2.1.
